The results in this text go back to ChEMBL document CHEMBL1133331, “Guanylpiperidine peptidomimetics: potent and selective bis-cation inhibitors of factor Xa” (Bioorg Med Chem Lett, 2000).

The term IC50 denotes the point on the concentration scale where inhibition reaches its midpoint. Low values mean greater potency in that assay, high ones weaker potency in that assay. For orientation: Ki means a dissociation constant, usually derived from enzyme kinetics or from competition with a known ligand.

Test [1] in a line: Ratio of inhibitory concentration of prothrombinase to that of human factor Xa was determined.
Test [2] addresses Plasminogen (Homo sapiens, UniProt P00747). Description: In vitro inhibition of human plasmin. The method, boiled down: (§1)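 Purified human enzymes (plasmin, thrombin/factor IIa, trypsin) were each tested for inhibitor-dependent cleavage of a chromogenic substrate. IC50 is the concentration that blocks 50% of substrate cleavage.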
Test [3] deals with Serine protease 1 (Homo sapiens, UniProt P07477). Nature of the test: In vitro inhibition of human trypsin. The method, boiled down: as §1
The target in test [4] is Prothrombin (Homo sapiens, UniProt P00734). Description: In vitro inhibition of human thrombin. The method, boiled down:
as §1

Test [5] addresses T1, Coagulation factor X (Homo sapiens, UniProt P00742). Nature of the test: Concentration required for classical fast inhibition of cleavage of the chromogenic substrate by human enzyme Coagulation factor X in vitro.
Test [6] has as its target T1, Coagulation factor X. Description: In vitro inhibition of human Coagulation factor X.
Test [7] in a line: Concentration required to inhibit the activation of human prothrombin in a preformed complex of factor Xa, factor IIa and phospholipid in vitro. Particulars: in the assay text read “factor Va” for “factor IIa”. The method, boiled down: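 The assembled prothrombinase complex was assayed with its natural substrate, prothrombin, to measure inhibition of prothrombin activation. IC50 is the concentration giving 50% inhibition.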

Test [8] concerns the target T1, Coagulation factor X. Description: In vitro inhibitory activity against human Coagulation factor X.
Test [9] has as its target T1, Coagulation factor X. Description: Concentration required to inhibit the cleavage of the chromogenic substrate by human enzyme Coagulation factor X in vitro.

Chain of Serine protease 1 (P07477 whole entry): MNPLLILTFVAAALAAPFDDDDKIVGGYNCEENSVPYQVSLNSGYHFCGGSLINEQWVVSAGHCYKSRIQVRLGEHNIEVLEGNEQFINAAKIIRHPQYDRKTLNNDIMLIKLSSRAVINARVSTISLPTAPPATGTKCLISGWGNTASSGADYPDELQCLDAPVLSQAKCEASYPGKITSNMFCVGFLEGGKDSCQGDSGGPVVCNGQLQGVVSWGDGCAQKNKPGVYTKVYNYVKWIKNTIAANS
T1 sequence (P00742 41-179 limits assumed): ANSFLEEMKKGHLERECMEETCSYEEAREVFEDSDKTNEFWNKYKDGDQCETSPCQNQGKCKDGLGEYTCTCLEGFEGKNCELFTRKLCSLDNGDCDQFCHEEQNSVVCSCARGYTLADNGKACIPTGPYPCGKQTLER
T1 sequence (P00742 235-488 limits assumed): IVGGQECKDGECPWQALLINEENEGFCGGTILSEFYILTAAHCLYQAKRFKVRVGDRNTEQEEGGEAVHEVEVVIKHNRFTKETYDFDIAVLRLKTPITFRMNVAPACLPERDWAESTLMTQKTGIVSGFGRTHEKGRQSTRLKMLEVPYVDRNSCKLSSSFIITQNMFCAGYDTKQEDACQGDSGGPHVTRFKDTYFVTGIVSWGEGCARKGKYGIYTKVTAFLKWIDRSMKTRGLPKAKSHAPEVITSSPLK
Chain of Plasminogen (P00747 97-580 limits assumed): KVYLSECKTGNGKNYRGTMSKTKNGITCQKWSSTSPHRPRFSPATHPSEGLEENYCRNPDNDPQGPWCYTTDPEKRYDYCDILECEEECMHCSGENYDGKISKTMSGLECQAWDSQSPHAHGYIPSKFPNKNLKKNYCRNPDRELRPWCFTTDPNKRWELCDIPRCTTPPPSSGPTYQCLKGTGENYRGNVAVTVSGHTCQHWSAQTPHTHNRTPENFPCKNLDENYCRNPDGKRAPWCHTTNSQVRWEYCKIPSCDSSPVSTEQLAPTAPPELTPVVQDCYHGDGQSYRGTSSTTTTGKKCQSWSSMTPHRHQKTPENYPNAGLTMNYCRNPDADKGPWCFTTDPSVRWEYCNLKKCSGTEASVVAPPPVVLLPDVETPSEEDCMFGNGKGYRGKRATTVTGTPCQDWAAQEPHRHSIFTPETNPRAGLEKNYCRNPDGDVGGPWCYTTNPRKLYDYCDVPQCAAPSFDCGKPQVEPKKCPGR
Chain of Plasminogen (P00747 581-810 limits assumed): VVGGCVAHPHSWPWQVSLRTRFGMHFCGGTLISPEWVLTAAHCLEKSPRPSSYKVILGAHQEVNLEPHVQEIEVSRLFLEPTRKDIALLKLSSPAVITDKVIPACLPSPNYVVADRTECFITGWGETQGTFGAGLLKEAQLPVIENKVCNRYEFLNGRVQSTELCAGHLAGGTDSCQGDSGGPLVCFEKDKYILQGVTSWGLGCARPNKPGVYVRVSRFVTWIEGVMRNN

Regarding `N=C(N)N1CCC(C[C@@H](NS(=O)(=O)Cc2cccc(C(=O)O)c2)C(=O)NCC(=O)N[C@H]2CCCN(C(=N)N)C2O)CC1` (some centres undefined), the Ratio in test [1] came to 0.9. The IC50 was 231 nM in [2]; 211 nM in test [3]; greater than 2500 nM in [4]; 4.3 nM in test [6]; 14 nM in test [7]. The same compound gave a Ki in test [5] of 16 nM.

As to `N=C(N)N1CCC(C(NS(=O)(=O)Cc2ccccc2)C(=O)NCC(=O)N[C@H]2CCCN(C(=N)N)C2O)CC1` (some centres undefined), the concentration for half-maximal inhibition (IC50) in test [2] is 678 nM; in test [3] it was 25 nM; in test [4], greater than 2500 nM; in test [6] it was 1.1 nM.

As for `N=C(N)NCCC[C@@H](NC(=O)OCc1ccccc1)C(=O)NCC(=O)N[C@H]1CCCN(C(=N)N)C1O` (stereo in doubt) [listing 1 of 2 here], the Ratio in test [1] came to 3.8.

For `CCOC(=O)c1ccc(CCOC(=O)N[C@H](CC2CCN(C(=N)N)CC2)C(=O)NCC(=O)N[C@H]2CCCN(C(=N)N)C2O)cc1` (some centres undefined), the half-maximal inhibitory concentration (IC50) is 1440 nM in test [2], 158 nM in [3] and greater than 2500 nM in test [4]. This compound returned an inhibitory constant (Ki) in test [8] of 16 nM.

As to `COC(=O)c1ccccc1CS(=O)(=O)N[C@H](CC1CCCN(C(=N)N)C1)C(=O)NCC(=O)N[C@H]1CCCN(C(=N)N)C1O` (stereo in doubt; form 2), the half-maximal inhibitory concentration (IC50) in [2] was 894 nM; in test [3], 124 nM; in test [4], greater than 2500 nM; in [6] it was 1.08 nM.

In the case of `N=C(N)N1CCC(C[C@@H](NS(=O)(=O)Cc2ccccc2C(=O)O)C(=O)NCC(=O)N[C@H]2CCCN(C(=N)N)C2O)CC1` (some centres undefined), the Ratio in [1] is 2.3. Further, the IC50 in test [2] was 2500 nM; in [9], 5.3 nM; in [3], 447 nM; in [4], greater than 2500 nM; in test [6], 5.7 nM; in test [7], 12 nM.

Consider `N=C(N)N1CCCC(C[C@@H](NS(=O)(=O)Cc2ccccc2C(=O)O)C(=O)NCC(=O)N[C@H]2CCCN(C(=N)N)C2O)C1` (stereo in doubt), for which the IC50 in test [2] is greater than 2500 nM; in [3], 33 nM; in [4], 352 nM; in [6], 4.2 nM.

For the compound `N=C(N)NCCC[C@@H](NS(=O)(=O)Cc1ccccc1)C(=O)NCC(=O)N[C@H]1CCCN(C(=N)N)C1O` (some centres undefined), the IC50 in test [2] was 1190 nM; in test [3], 75 nM; in test [4], greater than 2500 nM; in [6], 0.9 nM.

On to `N=C(N)N1CCC(C[C@@H](NS(=O)(=O)Cc2ccccc2)C(=O)NCC(=O)N[C@H]2CCCN(C(=N)N)C2O)CC1` (some centres undefined), for which the Ratio in [1] was 3.7. Moreover, the IC50 was 869 nM in test [2]; 169 nM in [3]; greater than 2500 nM in test [4]; 0.83 nM in test [6]; 3.1 nM in test [7].

In the case of `N=C(N)NCCC[C@@H](NC(=O)OCc1ccccc1)C(=O)NCC(=O)N[C@H]1CCCN(C(=N)N)C1O` (single isomer, unassigned) [listing 1 of 2 here], the IC50 was 35 nM in [6] and 7.9 nM in [7].

Turning to `N=C(N)N1CCCC(C[C@@H](NS(=O)(=O)Cc2ccccc2C(=O)O)C(=O)NCC(=O)N[C@H]2CCCN(C(=N)N)C2O)C1` (single isomer, unassigned), the IC50 in test [2] is 2500 nM; in test [3] it was 240 nM; in test [4] it was greater than 2500 nM; in test [6], 2.1 nM.

For the compound `COC(=O)c1ccccc1CS(=O)(=O)N[C@H](CC1CCCN(C(=N)N)C1)C(=O)NCC(=O)N[C@H]1CCCN(C(=N)N)C1O` (stereo in doubt; form 1), the IC50 in [2] was 1950 nM; in test [3] it was 15 nM; in test [4], 1100 nM; in [6], 1.37 nM.

Turning to `N=C(N)N1CCCC(C[C@@H](NS(=O)(=O)Cc2ccccc2)C(=O)NCC(=O)N[C@H]2CCCN(C(=N)N)C2O)C1` (single isomer, unassigned) [listing 1 of 2 here], the IC50 in test [2] is 919 nM; in test [3], 120 nM; in [4] it was greater than 2500 nM; in test [6], 1.2 nM; in test [7], 4.2 nM.

Take `COC(=O)c1cccc(CS(=O)(=O)N[C@H](CC2CCN(C(=N)N)CC2)C(=O)NCC(=O)N[C@H]2CCCN(C(=N)N)C2O)c1` (some centres undefined): the IC50 in [2] is 387 nM; in test [3], 145 nM; in [4], greater than 2500 nM; in [6], 2.2 nM.

As for `N=C(N)N1CCC(C[C@@H](NS(=O)(=O)Cc2ccccc2-n2cnnn2)C(=O)NCC(=O)N[C@H]2CCCN(C(=N)N)C2O)CC1` (some centres undefined), in [1], the Ratio came to 3. In addition, the IC50 in [2] is 872 nM; in test [3], 537 nM; in test [4], greater than 2500 nM; in [6], 2.6 nM; in test [7] it was 69 nM. This compound also registered a Ki in test [5] of 23 nM.

Regarding `N=C(N)N1CCCC(C[C@@H](NS(=O)(=O)Cc2ccccc2)C(=O)NCC(=O)N[C@H]2CCCN(C(=N)N)C2O)C1` (stereo in doubt) [listing 1 of 2 here], the half-maximal inhibitory concentration (IC50) in test [2] is 726 nM; in test [3] it was 31 nM; in test [4], greater than 2500 nM; in [6] it was 0.92 nM; in test [7], 3.3 nM.

Regarding `N=C(N)NCCC[C@@H](NC(=O)OCc1ccccc1)C(=O)NCC(=O)N[C@H]1CCCN(C(=N)N)C1O` (stereo in doubt) [listing 2 of 2 here], the values for the IC50 in [6] and in [7] were 0.9 nM and 3.4 nM, respectively.

Take `COC(=O)N[C@H](CC1CCN(C(=N)N)CC1)C(=O)NCC(=O)N[C@H]1CCCN(C(=N)N)C1O` (some centres undefined): the IC50 in test [2] was greater than 2500 nM; in [3], 412 nM; in [4], greater than 2500 nM. For the same compound, the Ki in test [8] turned out to be 23 nM.

Take `N=C(N)NCCC[C@@H](NC(=O)OCc1ccccc1)C(=O)NCC(=O)N[C@H]1CCCN(C(=N)N)C1O` (stereo in doubt; 1): the IC50 in [2] is greater than 2500 nM; in [3], 115 nM; in test [4], greater than 2500 nM; in [6] it was 34.9 nM.

Turning to `COC(=O)c1ccccc1CS(=O)(=O)N[C@H](CC1CCN(C(=N)N)CC1)C(=O)NCC(=O)N[C@H]1CCCN(C(=N)N)C1O` (some centres undefined), the concentration for half-maximal inhibition (IC50) was 965 nM in test [2], 147 nM in test [3], greater than 2500 nM in test [4] and 0.94 nM in test [6].

`N=C(N)N1CCCC(C[C@@H](NS(=O)(=O)Cc2ccccc2)C(=O)NCC(=O)N[C@H]2CCCN(C(=N)N)C2O)C1` (stereo in doubt) [listing 2 of 2 here]: the Ratio in [1] was 3.6.

In the case of `N=C(N)NCCC[C@@H](NC(=O)OCc1ccccc1)C(=O)NCC(=O)N[C@H]1CCCN(C(=N)N)C1O` (single isomer, unassigned) [listing 2 of 2 here], the Ratio in test [1] turned out to be 0.23.

On to `N=C(N)N1CCCC(C[C@@H](NS(=O)(=O)Cc2ccccc2)C(=O)NCC(=O)N[C@H]2CCCN(C(=N)N)C2O)C1` (single isomer, unassigned) [listing 2 of 2 here], for which the Ratio in test [1] is 2.
